One may read the MIC as the lowest concentration found to suppress growth.

The test system of test [1] is Escherichia coli. Description: Minimum inhibitory concentration against Escherichia coli A8 (inoculum, 10e5 cfu per spot). The class given is functional. Put shortly: (§1)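 MIC in µg/mL, determined in Jewell and Permain growth medium with spot inoculation at 10^5 cfu per spot.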
In test [2] the test system is Klebsiella aerogenes. Description: Minimum inhibitory concentration against Klebsiella aerogenes X5L (inoculum, 10e4 cfu per spot). It counts as functional. Put shortly: (§2)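 MIC in µg/mL, determined in Jewell and Permain growth medium with spot inoculation at 10^4 cfu per spot. P99 is described as a constitutive type I lactamase producer.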
Test [3] concerns Staphylococcus aureus. Description: Minimum inhibitory concentration against Staphylococcus aureus A4 (inoculum, 10e5 cfu per spot). The class given is functional. The method, boiled down:
as §1

The subject of test [4] is Escherichia coli. Description: Minimum inhibitory concentration against Escherichia coli DC2 (inoculum, 10e4 cfu per spot). It counts as functional. The method, boiled down:
as §2

Test [5] concerns Klebsiella aerogenes. Description: Minimum inhibitory concentration against Klebsiella aerogenes X6 (inoculum, 10e4 cfu per spot). It counts as functional. The method, boiled down:
as §2

The test system of test [6] is Escherichia coli. As to the kind of experiment: Minimum inhibitory concentration against Escherichia coli DCO (inoculum, 10e4 cfu per spot). The class given is functional. The method, boiled down:
as §2

In the next test the test system is Streptococcus pyogenes. Description: Minimum inhibitory concentration against Streptococcus pyogenes (inoculum, 10e5 cfu per spot) A1. It counts as functional. The method, boiled down: as §1
For test [7], the system named is Enterobacter cloacae. Description: Minimum inhibitory concentration against Enterobacter cloacae P99 (inoculum, 10e4 cfu per spot)(type I lactamase producer). It counts as functional. The method, boiled down:
as §2

A further test relates to Proteus mirabilis. Description: Minimum inhibitory concentration against Proteus mirabilis A18 (inoculum, 10e5 cfu per spot). The class given is functional. The method, boiled down:
as §1

The test system of another test is Pseudomonas aeruginosa. As to the kind of experiment: Minimum inhibitory concentration against Pseudomonas aeruginosa A21 (inoculum, 10e5 cfu per spot). It counts as functional. Put shortly: as §1
For test [8], the system named is Staphylococcus aureus. Description: Minimum inhibitory concentration against Staphylococcus aureus A6 (inoculum, 10e5 cfu per spot). The class given is functional. The method, boiled down:
as §1

The subject of test [9] is Enterobacter cloacae. As to the kind of experiment: Minimum inhibitory concentration against Enterobacter cloacae A13 (inoculum, 10e5 cfu per spot). It counts as functional. The method, boiled down:
as §1

For another test, the system named is Proteus vulgaris. Description: Minimum inhibitory concentration against Proteus vulgaris Pv9 (inoculum, 10e5 cfu per spot).
Test [10] concerns Escherichia coli. As to the kind of experiment: Minimum inhibitory concentration against Escherichia coli TEM X3 (inoculum, 10e4 cfu per spot)(TEM I type lactamase producer).
For another test, the system named is Klebsiella pneumoniae. Description: Minimum inhibitory concentration against Klebsiella pneumoniae A24 (inoculum, 10e5 cfu per spot). It counts as functional. Put shortly:
as §1

The test system of test [11] is Enterobacter cloacae. Description: Minimum inhibitory concentration against Enterobacter cloacae P99 (inoculum, 10e4 cfu per spot). It counts as functional. The method, boiled down:
as §2

The test system of test [12] is Escherichia coli. As to the kind of experiment: Minimum inhibitory concentration against Escherichia coli X4 (inoculum, 10e4 cfu per spot).
The subject of a further test is Serratia marcescens. Description: Minimum inhibitory concentration against Serratia marcescens A16 (inoculum, 10e5 cfu per spot). The class given is functional. Put shortly:
as §1

Converted amounts (≈) assume the structure as drawn. Where only a bound is given, the exact number is not on record here.

For `CC(=O)OCC1=C(C(=O)OC(C)(C)C)N2C(=O)[C@@H](Nc3nc4cc(N)ccc4[nH]3)C2SC1` (stereo partly drawn), the MIC stood at 0.25 µg/mL (≈ 0.544 µM) in the test with Escherichia coli [1]; 8 µg/mL (≈ 17.4 µM) in the test with Klebsiella aerogenes [2]; 32 µg/mL (≈ 69.6 µM) in the test with Staphylococcus aureus [3]; 0.03 µg/mL (≈ 0.0653 µM) with Escherichia coli [4]; 0.12 µg/mL (≈ 0.261 µM) with Klebsiella aerogenes [5]; 0.06 µg/mL (≈ 0.131 µM) against Escherichia coli [6]. The MIC is 1 µg/mL (≈ 2.18 µM) in the test on Streptococcus pyogenes; 32 µg/mL (≈ 69.6 µM) with Enterobacter cloacae [7]; 32 µg/mL (≈ 69.6 µM) against Proteus mirabilis; > 256 µg/mL in the test with Pseudomonas aeruginosa; 2 µg/mL (≈ 4.35 µM) in the test on Staphylococcus aureus [8]; 256 µg/mL (≈ 557 µM) against Enterobacter cloacae [9]. The minimal inhibitory concentration (MIC) in the test with Proteus vulgaris came to 128 µg/mL (≈ 279 µM); in the test with Escherichia coli [10] it was 1 µg/mL (≈ 2.18 µM); in the test on Klebsiella pneumoniae it was 0.5 µg/mL (≈ 1.09 µM); in the test with Enterobacter cloacae [11], 0.06 µg/mL (≈ 0.131 µM); in the test on Escherichia coli [12], 0.06 µg/mL (≈ 0.131 µM); against Serratia marcescens it was 256 µg/mL (≈ 557 µM).
With `CC(=O)OCC1=C(C(=O)OC(c2ccccc2)c2ccccc2)N2C(=O)[C@@H](Nc3nc4c(O)cccc4[nH]3)C2SC1` (stereo partly drawn), the minimal inhibitory concentration (MIC) in the test with Escherichia coli [1] was 1 µg/mL (≈ 1.75 µM); with Klebsiella aerogenes [2], 256 µg/mL (≈ 449 µM); against Staphylococcus aureus [3] it was 32 µg/mL (≈ 56.1 µM); in the test with Escherichia coli [4] it was 0.12 µg/mL (≈ 0.21 µM); in the test with Klebsiella aerogenes [5], 1 µg/mL (≈ 1.75 µM); with Escherichia coli [6], 0.5 µg/mL (≈ 0.876 µM). Moreover, the MIC is 2 µg/mL (≈ 3.5 µM) in the test on Streptococcus pyogenes; > 256 µg/mL against Enterobacter cloacae [7]; 16 µg/mL (≈ 28 µM) in the test with Proteus mirabilis; > 256 µg/mL against Pseudomonas aeruginosa; 2 µg/mL (≈ 3.5 µM) in the test with Staphylococcus aureus [8]; > 256 µg/mL against Enterobacter cloacae [9]. Also, the MIC against Proteus vulgaris came to 128 µg/mL (≈ 224 µM); in the test with Escherichia coli [10], 32 µg/mL (≈ 56.1 µM); in the test with Klebsiella pneumoniae, 8 µg/mL (≈ 14 µM); in the test with Enterobacter cloacae [11], 1 µg/mL (≈ 1.75 µM); against Escherichia coli [12], 0.5 µg/mL (≈ 0.876 µM); with Serratia marcescens it was 256 µg/mL (≈ 449 µM).
As to `CC(=O)OCC1=C(C(=O)OC(c2ccccc2)c2ccccc2)N2C(=O)[C@@H](Nc3nc4cc(C(F)(F)F)ccc4[nH]3)C2SC1` (stereo partly drawn), the minimum inhibitory concentration (MIC) was 32 µg/mL (≈ 51.4 µM) against Escherichia coli [1]; > 256 µg/mL in the test with Klebsiella aerogenes [2]; 128 µg/mL (≈ 206 µM) with Staphylococcus aureus [3]; 0.12 µg/mL (≈ 0.193 µM) with Escherichia coli [4]; 64 µg/mL (≈ 103 µM) in the test with Klebsiella aerogenes [5]; 32 µg/mL (≈ 51.4 µM) with Escherichia coli [6]. In addition, the minimal inhibitory concentration (MIC) against Streptococcus pyogenes was 1 µg/mL (≈ 1.61 µM); against Enterobacter cloacae [7] it was > 256 µg/mL; against Proteus mirabilis, 128 µg/mL (≈ 206 µM); in the test with Pseudomonas aeruginosa, > 256 µg/mL; in the test with Staphylococcus aureus [8], 2 µg/mL (≈ 3.21 µM); with Enterobacter cloacae [9], > 256 µg/mL. Besides, the minimal inhibitory concentration (MIC) against Proteus vulgaris was > 256 µg/mL; against Escherichia coli [10], 32 µg/mL (≈ 51.4 µM); with Klebsiella pneumoniae it was 32 µg/mL (≈ 51.4 µM); with Enterobacter cloacae [11], 32 µg/mL (≈ 51.4 µM); in the test on Escherichia coli [12], 32 µg/mL (≈ 51.4 µM); in the test with Serratia marcescens it was > 256 µg/mL.
For the compound `Cn1nnnc1SCC1=C(C(=O)OC(c2ccccc2)c2ccccc2)N2C(=O)[C@@H](Nc3nc4cc(O)ccc4[nH]3)C2SC1` (stereo partly drawn), the minimum inhibitory concentration (MIC) in the test with Escherichia coli [1] is 0.25 µg/mL (≈ 0.399 µM); against Klebsiella aerogenes [2] it was 64 µg/mL (≈ 102 µM); with Staphylococcus aureus [3], 16 µg/mL (≈ 25.5 µM); in the test with Escherichia coli [4], < 0.03 µg/mL; against Klebsiella aerogenes [5], 0.25 µg/mL (≈ 0.399 µM); with Escherichia coli [6], 0.12 µg/mL (≈ 0.191 µM). Moreover, the MIC in the test on Streptococcus pyogenes is 0.5 µg/mL (≈ 0.798 µM); with Enterobacter cloacae [7] it was 32 µg/mL (≈ 51.1 µM); against Proteus mirabilis it was 0.5 µg/mL (≈ 0.798 µM); against Pseudomonas aeruginosa, > 256 µg/mL; with Staphylococcus aureus [8], 2 µg/mL (≈ 3.19 µM); in the test with Enterobacter cloacae [9] it was > 256 µg/mL. The minimal inhibitory concentration (MIC) is 16 µg/mL (≈ 25.5 µM) with Proteus vulgaris; 1 µg/mL (≈ 1.6 µM) with Escherichia coli [10]; 4 µg/mL (≈ 6.38 µM) in the test on Klebsiella pneumoniae; 0.25 µg/mL (≈ 0.399 µM) in the test with Enterobacter cloacae [11]; 0.12 µg/mL (≈ 0.191 µM) in the test with Escherichia coli [12]; 64 µg/mL (≈ 102 µM) against Serratia marcescens.
Regarding `CC1=C(C(=O)OC(c2ccccc2)c2ccccc2)N2C(=O)[C@@H](NC3=NCCN3)C2SC1` (stereo partly drawn), the MIC against Escherichia coli [1] is 2 µg/mL (≈ 4.46 µM); against Klebsiella aerogenes [2], 4 µg/mL (≈ 8.92 µM); against Staphylococcus aureus [3], > 256 µg/mL; in the test with Escherichia coli [4] it was 2 µg/mL (≈ 4.46 µM); in the test with Klebsiella aerogenes [5], 4 µg/mL (≈ 8.92 µM); in the test on Escherichia coli [6], 4 µg/mL (≈ 8.92 µM). Further, the MIC was 128 µg/mL (≈ 285 µM) with Streptococcus pyogenes; 4 µg/mL (≈ 8.92 µM) in the test with Enterobacter cloacae [7]; 256 µg/mL (≈ 571 µM) against Proteus mirabilis; > 256 µg/mL against Pseudomonas aeruginosa; > 256 µg/mL against Staphylococcus aureus [8]; 4 µg/mL (≈ 8.92 µM) against Enterobacter cloacae [9]. For the same compound, the minimum inhibitory concentration (MIC) with Proteus vulgaris was > 256 µg/mL; against Escherichia coli [10], 2 µg/mL (≈ 4.46 µM); in the test with Klebsiella pneumoniae it was 4 µg/mL (≈ 8.92 µM); against Enterobacter cloacae [11], 2 µg/mL (≈ 4.46 µM); in the test with Escherichia coli [12], 2 µg/mL (≈ 4.46 µM); against Serratia marcescens it was > 256 µg/mL.
`CC(=O)OCC1=C(C(=O)OC(C)(C)C)N2C(=O)[C@@H](Nc3nc4ccc[nH]c-4n3)C2SC1` (stereo partly drawn): the minimum inhibitory concentration (MIC) in the test on Escherichia coli [1] amounted to 2 µg/mL (≈ 4.49 µM); in the test on Klebsiella aerogenes [2], 256 µg/mL (≈ 575 µM); in the test with Staphylococcus aureus [3], 64 µg/mL (≈ 144 µM); with Escherichia coli [4] it was 0.5 µg/mL (≈ 1.12 µM); against Klebsiella aerogenes [5] it was 1 µg/mL (≈ 2.24 µM); in the test on Escherichia coli [6] it was 0.5 µg/mL (≈ 1.12 µM). The minimal inhibitory concentration (MIC) was 4 µg/mL (≈ 8.98 µM) against Streptococcus pyogenes; > 256 µg/mL with Enterobacter cloacae [7]; 32 µg/mL (≈ 71.8 µM) in the test on Proteus mirabilis; > 256 µg/mL with Pseudomonas aeruginosa; 2 µg/mL (≈ 4.49 µM) with Staphylococcus aureus [8]; 256 µg/mL (≈ 575 µM) against Enterobacter cloacae [9]. Moreover, the MIC is > 256 µg/mL against Proteus vulgaris; 4 µg/mL (≈ 8.98 µM) in the test with Escherichia coli [10]; 2 µg/mL (≈ 4.49 µM) in the test with Klebsiella pneumoniae; 1 µg/mL (≈ 2.24 µM) against Enterobacter cloacae [11]; 0.5 µg/mL (≈ 1.12 µM) in the test with Escherichia coli [12]; > 256 µg/mL against Serratia marcescens.
